Assay results from different studies.
Protocols differ between the studies behind these lines.
Cell line: A549
Observed: cell growth or viability

SMILES | assay | conditions | IC50
COc1ccc(NC(=S)N/N=C/c2cccc3cc4ccccc4nc23)cc1 | MTT | 48 h | 17.8 µM
CCCCn1cnc2ccc(-c3ccc(NC(=O)C4CCC4)nc3)cc2c1=O | CCK-8 | 72 h | 3.93 µM
NS(=O)(=O)c1ccc(-n2nc(C(=O)NN3C(=O)c4ccccc4C3=O)cc2-c2ccccc2)cc1 | fluorescence | 48 h | 33.5 µM
Cc1ccc(NNc2nc3ccc(Br)cc3c(=O)n2-c2ccccc2)cc1 | MTT | 48 h | 17.4 µM
Cc1cc(NS(=O)(=O)c2ccc(NC(=O)/C(C#N)=C/c3cccnc3)cc2)no1 | MTT | 48 h | > 200 µM
O=C(O)c1ccc(NCc2ccc([N+](=O)[O-])cc2)cc1 | resazurin | 72 h | > 100 µM
CCCCn1cnc2ccc(-c3ccc(NC(=O)NCC)nc3)cc2c1=O | CCK-8 | 72 h | > 10 µM
O=C(Nc1cccc(F)c1)Nc1nc2cc(-c3ccc4ncn(CCN5CCOCC5)c(=O)c4c3)ccc2s1 | MTT | 72 h | > 20 µM
COc1cccc(CNc2ccc(C(=O)O)cc2)c1O | resazurin | 72 h | > 100 µM
CN1CCc2c(c3ccccc3n2Cc2ccc(C(=O)NO)cc2)C1 | CCK-8 | 48 h | 27.8 µM
C(=N\Nc1cc(N/N=C/c2ccc3ccccc3n2)nc(-c2ccccc2)n1)/c1ccc2ccccc2n1 | MTT | 48 h | 7.32 µM
CCCCCC(=O)Nc1ccc(-c2ccc3ncn(Cc4ccccc4)c(=O)c3c2)cn1 | CCK-8 | 72 h | > 10 µM
O=C(Nc1cccc(C(F)(F)F)c1)Nc1nc2cc(-c3ccc4ncn(CCN5CCOCC5)c(=O)c4c3)ccc2s1 | MTT | 72 h | 1.48 µM
Cc1ccccc1NC(=O)Nc1ccc(-c2ccc3ncn(Cc4ccccc4)c(=O)c3c2)cn1 | CCK-8 | 72 h | 0.98 µM
CCC(=O)Nc1nc2cc(-c3ccc4ncn(Cc5ccccc5)c(=O)c4c3)ccc2s1 | MTT | 72 h | > 20 µM
CCCn1cnc2ccc(-c3ccc(NC(=O)CNCC)nc3)cc2c1=O | CCK-8 | 72 h | 3.42 µM
CN1CCC(NC2CCc3[nH]c4c(C(N)=O)ccc(-c5ccccc5Cl)c4c3C2)CC1 (centres unmarked) | – | 96 h | 0.0301 µM
[NH2][Pt]([NH2])([Cl])[Cl] | MTT | 48 h | 27.2 µM
C/C(=N\c1nc(N)nc(/N=C(\C)c2c(O)c3ccccc3oc2=O)n1)c1c(O)c2ccccc2oc1=O | MTT | 48 h | 5.58 µM
CCCC(=O)Nc1ccc(-c2ccc3ncn(CCC)c(=O)c3c2)cn1 | CCK-8 | 72 h | 0.46 µM
Cc1cccc(C)c1NC(=S)N/N=C/c1ccc(N2CCC(O)CC2)cc1 | MTT | 24 h | 1.56 µM
Cc1ccc(NC(=O)Nc2ccc(-c3ccc4ncn(Cc5ccccc5)c(=O)c4c3)cn2)cc1 | CCK-8 | 72 h | > 10 µM
O=C(C=Cc1ccc(OCCOc2ccc(C=CC(=O)c3cccs3)cc2)cc1)c1cccs1 | MTT | 48 h | 273 µM
